Results of several laboratories.
Each line is one published result; the experiments were not run side by side.
Target: Homeodomain-interacting protein kinase 4 (HIPK4, Homo sapiens, UniProt Q8NE63)
One construct used (Q8NE63 1-616): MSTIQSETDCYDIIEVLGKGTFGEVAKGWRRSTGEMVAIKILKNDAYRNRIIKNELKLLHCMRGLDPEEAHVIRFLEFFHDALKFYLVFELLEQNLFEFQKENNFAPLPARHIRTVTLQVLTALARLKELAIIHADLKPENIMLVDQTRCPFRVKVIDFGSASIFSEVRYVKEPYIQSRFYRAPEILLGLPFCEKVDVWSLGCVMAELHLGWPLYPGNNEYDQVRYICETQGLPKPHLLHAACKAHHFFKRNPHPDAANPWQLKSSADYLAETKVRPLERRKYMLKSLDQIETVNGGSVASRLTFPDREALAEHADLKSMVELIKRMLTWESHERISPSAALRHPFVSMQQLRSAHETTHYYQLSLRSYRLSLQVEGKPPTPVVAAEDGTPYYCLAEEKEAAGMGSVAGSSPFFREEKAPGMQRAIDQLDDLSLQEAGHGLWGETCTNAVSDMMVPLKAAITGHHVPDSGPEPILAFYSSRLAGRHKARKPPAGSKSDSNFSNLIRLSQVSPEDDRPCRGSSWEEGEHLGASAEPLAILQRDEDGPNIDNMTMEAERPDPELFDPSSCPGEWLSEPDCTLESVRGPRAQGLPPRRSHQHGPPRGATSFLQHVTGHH

`CN(C)c1nccc(-c2cnn3ncccc23)n1` has a remaining binding of 75% (binding; 1 µM).
For `C[C@@H]1CN(c2cc(-c3n[nH]c4ccc(OC5(C)CC5)cc34)ncn2)C[C@H](C)O1`, the remaining binding was 97% (cell-free assay, competition with immobilised ligand; 0.1 µM).
`Nc1ncc2c(n1)-c1c([nH]c3ccc(C#CC4CC4)cc13)CCCC2` has a remaining binding of 95% (binding, competition with immobilised ligand; 1 µM).
`Cc1c[nH]c2nccc(Oc3c(F)cc(Nc4cc(Cl)nc(N)n4)cc3F)c12` gave a remaining binding of 100% (cell-free assay, competition with immobilised ligand; 0.1 µM).
For `O=C(Nc1c[nH]nc1C(=O)NC1CCNCC1)c1cc(F)cc(F)c1`, the remaining binding was 59% (binding, competition with immobilised ligand; 1 µM).
With `O=C(c1ccc(Nc2ncc(Cl)c(-c3cc4ccccc4s3)n2)cc1)N1CCC(N2CCCC2)CC1` the remaining binding was 2.5% (binding, competition with immobilised ligand; 1 µM).
For `CN(c1ccnc(CNc2nc(Nc3ccc4c(c3)CC(=O)N4)ncc2C(F)(F)F)n1)S(C)(=O)=O`, the remaining binding was 35% (cell-free assay, competition with immobilised ligand; 1 µM).
The remaining binding of `N[C@@H]1CCN(c2nccc(-c3cnn4ncccc34)n2)C1` is reported as 98% (binding; 1 µM).
The remaining binding of `COc1cnc(Nc2cccc(S(N)(=O)=O)c2)nc1N1CCN(c2ccccc2)C(=O)C1` is reported as 91% (binding, competition with immobilised ligand; 1 µM).
With `CN(C)c1ncc(F)c(-c2cnn3ncccc23)n1` the remaining binding was 100% (binding; 1 µM).
The remaining binding of `Cn1cc(Cl)c2c(Oc3c(F)cc(Nc4cc(Cl)nc(N)n4)cc3F)ccnc21` is reported as 100% (cell-free assay, competition with immobilised ligand; 0.1 µM).
`O=C(c1ccc(Nc2nccc(-c3cc4ccccc4s3)n2)cc1)N1CCC(N2CCCC2)CC1` has a remaining binding of 4.1% (binding, competition with immobilised ligand; 1 µM).
For `CC1CCCN1c1nccc(-c2cnn3ncccc23)n1` (stereo not shown), the remaining binding was 97% (binding; 1 µM).
With `CN(C(=O)c1ccccc1)c1cc(N(C)c2ccc3c(c2)CCc2ccc(C(=O)NCCN4CCOCC4)cc2C3=O)ccc1F` the remaining binding was 100% (cell-free assay, competition with immobilised ligand; 1 µM).
The remaining binding of `C[C@@H]1CCN(c2nccc(-c3cnn4ncccc34)n2)C1` is reported as 92% (binding; 1 µM).
With `CCN1CCN(Cc2ccc(C(=O)Nc3ccc(C)c(Oc4ccc5c(c4)CC(=O)N5)c3)cc2C(F)(F)F)CC1` the remaining binding was 100% (binding, competition with immobilised ligand; 1 µM).
With `CN(c1nccc(-c2cnn3ncccc23)n1)C1CC1` the remaining binding was 99% (binding; 1 µM).
`C=CC(=O)N1CCC(C(=O)NCC(=O)N2CCN(c3nc(-c4cnc(N)nc4C(F)F)nc(N4CCOCC4)n3)CC2)CC1` gave a remaining binding of 100% (binding, competition with immobilised ligand; 1 µM).
`Nc1c(C(=O)NCc2ccc(C(=O)NCCCC3CCCCC3)cc2)cnn1-c1ccccc1` has a remaining binding of 100% (cell-free assay, competition with immobilised ligand; 0.1 µM).
`C[C@@H](c1ccc(-n2cnc3c(N)ncnc32)cc1)N1CCc2nn(C)c(Cc3ccccc3)c2C1=O` has a remaining binding of 100% (binding, competition with immobilised ligand; 0.1 µM).
`c1cnn2ncc(-c3ccnc(N4CCC45COC5)n3)c2c1` has a remaining binding of 87% (binding; 1 µM).
`O=C(NCCCN1CCOCC1)c1ccc(Nc2ncc(Cl)c(-c3ccc(Cl)s3)n2)cc1` gave a remaining binding of 14% (binding, competition with immobilised ligand; 1 µM).
